{"data": "Measurements pooled from the literature", "target": "Bone morphogenetic protein receptor type-1B (BMPR1B, Homo sapiens, UniProt O00238)", "note": "Lines come from different studies, so protocols differ."}
{"Structure (SMILES)": "Nc1ncnc2occ(-c3ccc(NC(=O)Nc4cc(C(F)(F)F)ccc4F)cc3)c12", "assay": "cell-free assay", "setting": "20 µM", "quantity": "remaining signal", "value": "37%"}
{"Structure (SMILES)": "CNC(=O)c1ccc(Nc2ncc(C(F)(F)F)c(NCc3nccnc3N(C)S(C)(=O)=O)n2)cc1", "assay": "cell-free assay, competition with immobilised ligand", "setting": "0.1 µM", "quantity": "remaining binding", "value": "65%"}
{"Structure (SMILES)": "O=C(Nc1cnn(-c2csc(C(=O)NC3COC3)c2)c1)Nc1ccccc1Cl", "assay": "enzyme activity, inhibitor", "setting": "5 µM", "quantity": "remaining activity", "value": "109%"}
{"Structure (SMILES)": "Cc1ccc(C(=O)Nc2ccc(CN3CCN(C)CC3)c(C(F)(F)F)c2)cc1C#Cc1cnc2cccnn12", "assay": "enzyme activity", "setting": "23.5 nM", "quantity": "remaining activity", "value": "96%"}
{"Structure (SMILES)": "Cc1cnc(NC2CCOCC2)nc1-n1cnc(C(=O)NC(CN)c2cc(F)cc(Cl)c2)c1 (stereo not shown)", "assay": "enzyme activity, inhibitor, radiometric", "setting": "1 µM", "quantity": "remaining activity", "value": "106%"}
{"Structure (SMILES)": "Cc1cc(NC(=O)c2cccc3cc(-c4cccc5[nH]nc(N)c45)ccc23)ccc1F", "assay": "enzyme activity, inhibitor", "setting": "0.1 µM", "quantity": "activity vs control", "value": "100%"}
{"Structure (SMILES)": "N#Cc1ccc(Nc2ccc3[nH]c(=O)[nH]c3c2)c(Cl)c1", "assay": "cell-free assay, competition with immobilised ligand", "setting": "1 µM", "quantity": "remaining binding", "value": "100%"}
{"Structure (SMILES)": "CC(C)(O)[C@H]1CC[C@H](Nc2ccc3ncc(-c4cccc(C(F)(F)F)c4)n3n2)CC1", "assay": "enzyme activity, inhibitor", "setting": "1 µM", "quantity": "remaining activity", "value": "147%"}
{"Structure (SMILES)": "Cc1ccc(NC(=O)c2ccc(C)c(C(F)(F)F)c2)cc1C#Cc1nn(C2CCC(O)CC2)c2ncnc(N)c12 (stereo not shown)", "assay": "cell-free assay", "setting": "10 µM", "quantity": "remaining signal", "value": "18%"}
{"Structure (SMILES)": "Cc1sc(C(=O)NC2COC2)cc1-n1cc(NC(=O)Nc2c(F)cccc2Cl)cn1", "assay": "enzyme activity, inhibitor", "setting": "10 µM", "quantity": "remaining activity", "value": "104%"}
{"Structure (SMILES)": "CN1CC(Oc2cnc(C#N)cc2-c2ccn3nc(NC(=O)C4CC4)cc3c2)C1", "assay": "enzyme activity, inhibitor", "setting": "1 µM", "quantity": "inhibition", "value": "-1%"}
{"Structure (SMILES)": "C[C@@H]1CCN(c2nccc(-c3cnn4ncccc34)n2)C1", "assay": "binding", "setting": "1 µM", "quantity": "remaining binding", "value": "68%"}
{"Structure (SMILES)": "COc1cc(Cl)c(C(=O)N[C@@H](CN[C@H]2CC[C@@H](N)CC2)Cc2ccc(C#N)cc2)cc1-c1ccc(CN[C@H](C)c2ccc(C)cc2)o1", "assay": "enzyme activity, inhibitor", "setting": "1 µM", "quantity": "remaining activity", "value": "101%"}
